Experimental data gathered from unrelated publications.
Compare with care: the assays were run in different laboratories.
Target: Receptor tyrosine-protein kinase erbB-4 (ERBB4, Homo sapiens, UniProt Q15303)

CN1CCN(C(=O)c2ccc(NC(=O)Nc3ccc(N(C)c4ccnc(Nc5ccc(CS(C)(=O)=O)cc5)n4)cc3)cc2)CC1
remaining binding (binding, competition with immobilised ligand; 1 µM): 77%

C1=C/COCc2cc(ccc2OCCN2CCCC2)Nc2nccc(n2)-c2cccc(c2)COC/1
remaining binding (binding; 0.1 µM): 88%

COc1c(Cl)cccc1Nc1c(-c2ccncc2OC[C@@H]2COCCO2)[nH]c2c1C(=O)NCC2
inhibition (enzyme activity, inhibitor, radiometric; 1 µM): > 80%

C#Cc1cc(-c2cc(Nc3nc(N[C@@H](C)c4ccc(F)cn4)ncc3Cl)n[nH]2)ccc1C=O
inhibition (enzyme activity, inhibitor; 0.2 µM): 54.3%

C#Cc1cnc(Nc2ccnc(CO)c2)nc1Nc1ccccc1S(C)(=O)=NC#N (centres unmarked)
remaining signal (cell-free assay; 1 µM): 86%

N#Cc1ccc(NC(=O)Nc2ccccc2)cc1
remaining binding (cell-free assay, competition with immobilised ligand; 25 µM): 100%

Cc1ccc(NC(=O)c2ccnc(C(F)(F)F)c2)cc1-c1cc(OCCO)nc(N2CCOCC2)c1
remaining binding (binding, competition with immobilised ligand; 1 µM): 99%

CC#CC(=O)N1CCC[C@H]1c1nc(-c2ccc(C(=O)Nc3ccccn3)cc2)c2c(N)nccn12
inhibition (enzyme activity, inhibitor; 1 µM): 96%

COc1ccc2oc(-c3ccc4nc(N)oc4c3)c/c(=N\c3ccccc3NC(=O)CCN)c2c1
remaining binding (binding; 1 µM): 109%

CCCCC(=O)Nc1ccc(-c2ccc3ncn(CCC)c(=O)c3c2)cn1
remaining binding (binding, competition with immobilised ligand; 0.5 µM): 100%

C=CC(=O)N1CCC[C@@H](n2nc(-c3ccc(Oc4ccccc4)cc3)c3c(N)ncnc32)C1
inhibition (enzyme activity, inhibitor; 1 µM): 100%
